Bioassay records: PubChem, Broad Institute
Pf Dd2 growth: blocks growth of Plasmodium falciparum Dd2 parasites. P. falciparum Dd2 growth, SYBR Green, 72 h; stronger effect = lower value. activity change, % at 10 µM. actives 2.3% (n = 94,000). AID 1159554; in the data active means activity change below about -80%; inconclusive means no clear call, values can overlap the other calls
T cruzi growth-1: blocks T. cruzi growth in NIH3T3 culture | T. cruzi beta-gal in NIH3T3, GalScreen luminescence, 90 h | inhibition, % at 8.34 µM | actives 5.9% (n = 77,000) | AID 624255;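 active means mean inhibition above about 93%, with at least 55% of replicates each passing it, limit read from the data, passing the limit was not always enough; inconclusive means only one of those two conditions holds; inactive means neither condition holds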
IDH1 mut inh: IDH1 R132H (human) inhibition; O75874; IDH1 R132H reductase, diaphorase/resazurin fluorescence, 60 min; inhibition, % at 10 µM; actives 0.18% (n = 70,000); AID 624101; in the data active means inhibition above about 34%; inconclusive means no clear call, values can overlap the other calls; inactive means below about 11%;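 further: 0% = DMSO and 100% = no enzyme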
Target sequence (O75874 whole entry R132H): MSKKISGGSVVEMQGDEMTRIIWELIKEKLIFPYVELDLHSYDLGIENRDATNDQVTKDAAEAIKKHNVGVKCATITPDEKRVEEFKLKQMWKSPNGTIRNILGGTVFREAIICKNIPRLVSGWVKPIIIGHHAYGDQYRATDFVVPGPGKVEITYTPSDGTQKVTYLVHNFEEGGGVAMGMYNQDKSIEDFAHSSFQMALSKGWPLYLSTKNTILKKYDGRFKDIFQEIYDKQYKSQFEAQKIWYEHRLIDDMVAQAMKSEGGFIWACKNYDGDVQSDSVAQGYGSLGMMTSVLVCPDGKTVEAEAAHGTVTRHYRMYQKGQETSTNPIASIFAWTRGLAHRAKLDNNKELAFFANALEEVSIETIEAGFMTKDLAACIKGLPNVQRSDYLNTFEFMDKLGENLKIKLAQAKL
KDM4C inh: KDM4C (human) demethylase inhibition | Q9H3R0 | GST-KDM4C 2-372, H3K9me3 peptide, LANCE TR-FRET | inhibition, % at 12.5 µM | actives 0.15% (n = 96,000) | AID 720574;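 active means mean replicate inhibition above about 25%, with at least 55% of replicates also reaching it, limit read from the data, passing the limit was not always enough; inconclusive means only one of those two conditions met; inactive means neither condition met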
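Assay system: GST-GASC-1 enzyme fragment 2-372 | Amount: 10 nM enzyme | Medium: HEPES buffer, pH 7.5, plus ascorbate | Reagent: H3K9me3 peptide substrate, Fe(II), 2-oxoglutarate | Doses: Single-point compound screen | Incubation: 30 min demethylation and 1 h detection at room temperature | Measured by: LANCE TR-FRET, excitation 340 nm, emissions 618 and 671 nm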
T cruzi growth-2: blocks T. cruzi growth in NIH3T3 host cells; inhibition, % at 8.35 µM; T. cruzi beta-gal in NIH3T3, GalScreen luminescence, 90 h; shares compounds with T cruzi growth-1; actives 72% (n = 5,600);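 active means mean replicate inhibition above about 95% and at least 55% of replicates individually reaching it, limit read from the data; inconclusive means only one of the two criteria is met; inactive means neither criterion is met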
T cruzi growth-3: blocks T. cruzi growth in NIH3T3 host cells; shares compounds with T cruzi growth-1; T. cruzi beta-gal in NIH3T3, GalScreen luminescence, 90 h; inhibition, % at 2.09 µM; actives 21% (n = 5,600); AID 651740;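 active means mean inhibition above about 95%, with at least 55% of replicates also reaching it, limit read from the data; inconclusive means meets just one of the two conditions; inactive means meets neither condition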;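 further: plate controls were neutral control median for no effect and positive control median for full effect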
NIH3T3 tox: cytotoxicity in mouse NIH/3T3 fibroblasts. shares compounds with T cruzi growth-1. NIH/3T3 viability, CellTiter-Glo ATP luminescence, 90 h. cytotoxicity (signal decrease), % at 8.35 µM. actives 14% (n = 5,600). AID 651742;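 active means mean signal decrease across replicates above about 35% based on untreated-well scatter, with enough replicates individually passing, limit read from the data; inconclusive means no rule stated though some were filed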;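 further: 0% = median of neutral control wells and 100% = median of positive control wells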
NIH3T3 tox 2: kills mouse NIH/3T3 fibroblasts; actives 56% (n = 5,600); NIH/3T3 viability, CellTiter-Glo ATP luminescence, 90 h; inhibition, % at 24.9 µM; AID 651744; shares compounds with T cruzi growth-1;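 active means mean loss of cell viability signal at or above a set limit, and enough replicates individually reaching it; inconclusive means meets only the mean limit or only the replicate share; inactive means meets neither condition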;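 further: 0% = median of neutral control wells and 100% = median of positive control wells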
* = called active by the depositor; ? = inconclusive; . = no result shown; + = active, no number. Hits are enriched below; roughly 5.9% of the tested compounds scored in any of these assays.

SMILES	Pf Dd2 growth	T cruzi growth-1	IDH1 mut inh	KDM4C inh	T cruzi growth-2	T cruzi growth-3	NIH3T3 tox	NIH3T3 tox 2
CCCNC(=O)N1[C@H](CO)[C@@H](c2ccc(C3=CCCCC3)cc2)[C@@H]1C#N	-27	105*	.	-2	90	64	6	20
OC[C@@H]1[C@H](c2ccc(/C=C/c3ccccc3)cc2)[C@H]2CN(CCC(F)(F)F)CCCCN12	-75	101*	.	.	79	107*	73*	105*
CC(=O)N1CCCCN2[C@H](CO)[C@H](c3ccc(-c4ccc(C)cc4)cc3)[C@@H]2C1	10	117*	.	0	98*	16	44*	34*
CC(C)C#Cc1ccc2c(c1)O[C@@H](CN(C)Cc1ccccc1)[C@@H](C)CN([C@H](C)CO)S2(=O)=O	-39	111*	0	0	107*	79	2	104*
O=C(O)CCC1OC(=O)C(=O)C1c1ccccc1 (stereo unspecified)	.	.	0	.	.	.	.	.
N#C[C@H]1[C@H](c2ccc(C#CC3CCCC3)cc2)[C@H](CO)N1C(=O)Nc1ccc(F)cc1	-30	103*	.	1	106*	76	4	105*
Cn1cnc(CCNC(=O)C[C@@H]2CC[C@@H]3[C@H](COC[C@H](O)CN3C(=O)Nc3ccc(C(F)(F)F)cc3)O2)c1	-16	107*	.	-1	45	-42	19	24
CN(C1CCCCC1)S(=O)(=O)c1cc(Br)cc2c1N(C(=O)C1CC1)CC2	.	.	-4	.	.	.	.	.
C[C@@H]1CN([C@H](C)CO)C(=O)c2cc(NC(=O)Nc3ccc(F)cc3)ccc2O[C@@H]1CN(C)Cc1ccc(Oc2ccccc2)cc1	-14	?	0	1	96*	30	34	106*
O=C(Nc1ccccc1)N1CCCCN2[C@H](C1)[C@H](c1ccc(-c3ccccc3)cc1)[C@@H]2CO	-69	128*	.	0	103*	43	12	9
C/C=C/c1ccc([C@H]2[C@@H](CO)N3CCCCN(CCC(F)(F)F)C[C@@H]23)cc1	-7	85	.	-1	.	.	.	.
N#C[C@@H]1[C@H](c2ccc(C#CC3CCCCC3)cc2)[C@H](CO)N1S(=O)(=O)c1ccccc1	-71	80	.	-1	.	.	.	.
C[C@H](CO)N1C[C@H](C)[C@H](CN(C)Cc2ccc(Oc3ccccc3)cc2)Oc2ccc(NS(=O)(=O)c3ccc(Cl)cc3)cc2C1=O	-6	?	.	1	107*	64	0	104*
CC(C)C#Cc1ccc([C@@H]2[C@@H](C#N)N(C(=O)c3ccccn3)[C@H]2CO)cc1	-39	95	.	-1	.	.	.	.
C[C@@H]1CN([C@H](C)CO)S(=O)(=O)c2ccc(C#CC3CCCC3)cc2O[C@H]1CN(C)C(=O)Cc1ccncc1	-69	120*	.	-3	101*	62	-4	99*
Cc1ccc(OCC(=O)Nc2ccc3oc(-c4c(F)c(F)c(F)c(F)c4F)nc3c2)cc1	.	.	0	.	.	.	.	.
O=C(CN1CCOCC1)N1CCCCN2[C@H](C1)[C@H](c1ccc(C#Cc3ccccc3)cc1)[C@@H]2CO	9	78	.	1	.	.	.	.
C[C@H](CO)N1C[C@H](C)[C@H](CN(C)S(=O)(=O)c2ccc(Cl)cc2)OCCCC[C@H](C)Oc2ccc(NC(=O)C3CCCCC3)cc2C1=O	-68	106*	0	1	111*	72	18	51*
OC[C@@H]1Nc2ccc(-c3ccccc3)cc2[C@H]2[C@@H]1CCN2Cc1ccccc1F	-23	50	.	0	.	.	.	.
C[C@@H]1CCCCO[C@H](CN(C)C(=O)C2CCCCC2)[C@@H](C)CN([C@H](C)CO)C(=O)c2cc(NC(=O)Nc3cccc4ccccc34)ccc2O1	-57	?	-1	17	102*	7	-1	-38
C[C@@H]1CCCCO[C@H](CN(C)Cc2ccc(C(F)(F)F)cc2)[C@@H](C)CN([C@H](C)CO)C(=O)c2cc(NC(=O)Nc3ccccc3)ccc2O1	48	96*	-1	0	98*	111*	25	20
C/C=C/c1ccc([C@@H]2[C@@H](CNC(=O)CC3CC3)N(C(C)=O)[C@H]2CO)cc1	4	27	.	-1	.	.	.	.
Nc1cc(N)nc(SCC(=O)Nc2cccc(C(F)(F)F)c2)n1	.	.	0	.	.	.	.	.
C[C@@H]1CN([C@@H](C)CO)C(=O)Cc2cc(NC(=O)Nc3cccc4ccccc34)ccc2O[C@H]1CN(C)Cc1ccc(-c2ccccc2)cc1	-43	107*	0	-5	102*	106*	11	6
C[C@H](CO)N1C[C@H](C)[C@@H](CN(C)C(=O)CN2CCOCC2)Oc2ncc(-c3cncnc3)cc2C1=O	-16	?	-1	1	-8	14	-2	-4
SMILES	Pf Dd2 growth	T cruzi growth-1	IDH1 mut inh	KDM4C inh	T cruzi growth-2	T cruzi growth-3	NIH3T3 tox	NIH3T3 tox 2
OC[C@H]1[C@@H](c2ccc(C#CC3CC3)cc2)[C@H]2CN(CCC(F)(F)F)CCCCN21	-18	90	.	.	.	.	.	.
Cc1cccc(NC(=O)CSc2nnc(-c3ccco3)n2-c2ccccc2)c1C	.	.	0	.	.	.	.	.
Cc1ccc(-c2ccc3c(c2)O[C@H](CN(C)C(=O)C2CCCCC2)[C@H](C)CN([C@H](C)CO)S3(=O)=O)cc1	-29	121*	.	-2	96*	?	29	105*
CC(C)NC(=O)N1[C@H](C#N)[C@@H](c2ccc(C#CC3CCCC3)cc2)[C@@H]1CO	-44	99*	.	-2	106*	70	7	-21
C[C@@H]1CN([C@@H](C)CO)C(=O)c2cc(NS(=O)(=O)c3ccc(Cl)cc3)ccc2O[C@@H](C)CCCCO[C@@H]1CN(C)C(=O)Nc1cccc2ccccc12	-75	99*	1	0	105*	?	16	18
CCCC#Cc1ccc([C@@H]2[C@@H](CO)N3CCCCN(S(=O)(=O)c4ccccc4C)C[C@H]23)cc1	-55	119*	.	1	105*	?	14	106*
Cc1ccc(Cl)cc1N(CC(=O)Nc1ccc(C(N)=O)cc1)S(C)(=O)=O	.	.	0	.	.	.	.	.
COc1cc(OC)c2c(=O)c(OC)c(-c3ccccc3)oc2c1	.	.	0	.	.	.	.	.
C[C@H](CO)N1C[C@H](C)[C@@H](CN(C)C(=O)Nc2cccc3ccccc23)Oc2c(NC(=O)Nc3ccc(C(F)(F)F)cc3)cccc2C1=O	-34	97*	.	0	104*	49	30	103*
CC(=O)NCCc1c(C(=O)O)[nH]c2ccc(C(C)=O)cc12	.	.	0	.	.	.	.	.
CCc1ccc2nc(N3C(=O)C(=O)C(C(=O)c4ccco4)C3c3cc(OC)ccc3OC)sc2c1 (stereo unspecified)	.	.	6	.	.	.	.	.
